Data as given in ChEMBL document CHEMBL1123757, “Selective thromboxane synthetase inhibitors and antihypertensive agents. New derivatives of 4-hydrazino-5H-pyridazino[4,5-b]indole, 4-hydrazinopyridazino[4,5-a]indole, and related compounds” (J Med Chem, 1987).

Columns and labels:
[1] = test system: Rattus norvegicus; assay: Antihypertensive activity in spontaneously hypertensive rats (SHR) measured by percentage fall in arterial pressure (AP) at 5 mg/kg administered intraperitoneally at 3 h; assay type: functional, Artery; conditions: route intraperitoneal
How it was run: (§1)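 Unanesthetized Okamoto-strain SHR, male and female, 8 weeks old, 300–350 g, systolic pressure ≥190 mmHg, heart rate 400–650 beats/min; five animals per dose. Given ip at 2.5 mL/kg, dissolved or suspended in normal saline or saline with 0.2% (carboxymethyl)cellulose and 1.0% Tween 80. Tail AP and CR recorded by mechanical transduction at set times; reported as percentage fall from control.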

[2] = test system: Rattus norvegicus; assay: Antihypertensive activity in spontaneously hypertensive rats (SHR) measured by percentage fall in arterial pressure (AP) at 5 mg/kg administered intraperitoneally at 1 h; assay type: functional, Artery; conditions: route intraperitoneal; how it was run: as §1
[3] = test system: Rattus norvegicus; assay: Percent fall in systolic blood pressure, directly measured on carotid (iv on the jugular vein) of spontaneously hypertensive rats at 1 mg/kg after 60 minutes; assay type: functional, Artery
How it was run: (§2)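 Anesthetized (sodium pentobarbital, 70 mg/kg) male and female Okamoto SHR, 8 weeks old, 300–350 g. Given iv into the jugular vein in normal saline. Arterial pressure and cardiac rhythm are recorded directly from the carotid by polygraph at set times after dosing. Each is expressed as percent change from the pre-dose control value.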

[4] = test system: Rattus norvegicus; assay: Antihypertensive activity in spontaneously hypertensive rats (SHR) measured by percentage fall in arterial pressure (AP) at 1 mg/kg administered intraperitoneally at 3 h; assay type: functional, Artery; conditions: route intraperitoneal; how it was run: as §1
[5] = test system: Rattus norvegicus; assay: Antihypertensive activity in spontaneously hypertensive rats (SHR) measured by percentage fall in arterial pressure (AP) at 5 mg/kg administered perorally at 1 h; assay type: functional, Artery; conditions: route oral
How it was run: (§3)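 Oral dosing at 2.5 mL/kg to unanesthetized male and female Okamoto-strain SHR (8 weeks old, 300–350 g, systolic pressure ≥190 mmHg, heart rate 400–650 beats/min), five per dose. Vehicle was normal saline or saline with 0.2% (carboxymethyl)cellulose and 1.0% Tween 80. AP measured on the tail by mechanical transduction at set times; expressed as percentage fall from control.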

[6] = test system: Rattus norvegicus; assay: Percent fall in systolic blood pressure, directly measured on carotid (iv on the jugular vein) of spontaneously hypertensive rats at 1 mg/kg after 90 minutes; assay type: functional, Artery; how it was run: as §2
[7] = test system: Rattus norvegicus; assay: Antihypertensive activity in spontaneously hypertensive rats (SHR) measured by percentage fall in arterial pressure (AP) at 25 mg/kg administered intraperitoneally at 24 h; assay type: functional, Artery; conditions: route intraperitoneal; how it was run: as §1
[8] = test system: Rattus norvegicus; assay: Antihypertensive activity in spontaneously hypertensive rats (SHR) measured by percentage fall in cardiac rhythm (CR) at 1 mg/kg administered intraperitoneally at 5 h; assay type: functional, Heart; conditions: route intraperitoneal; how it was run: as §1
[9] = test system: Rattus norvegicus; assay: Antihypertensive activity in spontaneously hypertensive rats (SHR) measured by percentage fall in arterial pressure (AP) at 25 mg/kg administered intraperitoneally at 5 h; assay type: functional, Artery; conditions: route intraperitoneal; how it was run: as §1
[10] = test system: Rattus norvegicus; assay: Antihypertensive activity in spontaneously hypertensive rats (SHR) measured by percentage fall in arterial pressure (AP) at 5 mg/kg administered perorally at 3 h; assay type: functional, Artery; conditions: route oral; how it was run: as §3
[11] = test system: Rattus norvegicus; assay: Percent fall in systolic blood pressure, directly measured on carotid (iv on the jugular vein) of spontaneously hypertensive rats at 1 mg/kg after 5 minutes; assay type: functional, Artery; how it was run: as §2
[12] = test system: Rattus norvegicus; assay: Percent fall in systolic blood pressure, directly measured on carotid (iv on the jugular vein) of spontaneously hypertensive rats at 1 mg/kg after 15 minutes; assay type: functional, Artery; how it was run: as §2
[13] = test system: Rattus norvegicus; assay: Antihypertensive activity in spontaneously hypertensive rats (SHR) measured by percentage fall in arterial pressure (AP) at 25 mg/kg administered intraperitoneally at 3 h; assay type: functional, Artery; conditions: route intraperitoneal; how it was run: as §1
[14] = species on record: Homo sapiens; assay: In vitro inhibition of platelet aggregation induced by ADP-II (PRP incubated for 60 minutes at 37 degree C) at 10e-5 M; assay type: functional; conditions: 1 h
How it was run: (§4)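 Human venous blood anticoagulated with 3.8% sodium citrate (1:9). PRP from centrifugation at 800 rpm for 10 min at room temperature. Count adjusted with PPP to […]. Compound in saline with 10% ethylene glycol is added to PRP and incubated at 37 °C before the agonist. Agonists: ADP 2×10^-5 M, AA 0.6 mM, PGH2 2.8 μM, adrenaline 0.6 μM. Born absorbance aggregometry; n = 5.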

[15] = test system: Rattus norvegicus; assay: Antihypertensive activity in spontaneously hypertensive rats (SHR) measured by percentage fall in cardiac rhythm (CR) at 1 mg/kg administered intraperitoneally at 24 h; assay type: functional, Heart; conditions: route intraperitoneal; how it was run: as §1
[16] = test system: Rattus norvegicus; assay: Antihypertensive activity in spontaneously hypertensive rats (SHR) measured by percentage fall in arterial pressure (AP) at 5 mg/kg administered intraperitoneally at 24 h; assay type: functional, Artery; conditions: route intraperitoneal; how it was run: as §1
[17] = species on record: Homo sapiens; assay: In vitro inhibition of platelet aggregation induced by ADP-II (PRP incubated for 5 minutes at 37 degree C) at 10e-5 M; assay type: functional; how it was run: as §4
[18] = test system: Rattus norvegicus; assay: Antihypertensive activity in spontaneously hypertensive rats (SHR) measured by percentage fall in cardiac rhythm (CR) at 5 mg/kg administered intraperitoneally at 5 h; assay type: functional, Heart; conditions: route intraperitoneal
How it was run: (§5)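 Conscious SHR (Okamoto strain), 8 weeks old, male and female, 300–350 g, systolic BP ≥190 mmHg, CR 400–650 beats/min. Given ip or po at 2.5 mL/kg in normal saline or saline with 0.2% (carboxymethyl)cellulose and 1.0% Tween 80. Tail AP and CR recorded by mechanical transduction at 1, 3, 5 and 24 h, five animals per dose. Effect expressed as % fall versus control.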

[19] = test system: Rattus norvegicus; assay: Antihypertensive activity in spontaneously hypertensive rats (SHR) measured by percentage fall in arterial pressure (AP) at 25 mg/kg administered perorally at 3 h; assay type: functional, Artery; conditions: route oral; how it was run: as §3
[20] = test system: Rattus norvegicus; assay: Antihypertensive activity in spontaneously hypertensive rats (SHR) measured by percentage fall in arterial pressure (AP) at 1 mg/kg administered intraperitoneally at 1 h; assay type: functional, Artery; conditions: route intraperitoneal; how it was run: as §1
[21] = test system: Rattus norvegicus; assay: Antihypertensive activity in spontaneously hypertensive rats (SHR) measured by percentage fall in cardiac rhythm (CR) at 25 mg/kg administered intraperitoneally at 3 h; assay type: functional, Heart; conditions: route intraperitoneal; how it was run: as §1
[22] = test system: Rattus norvegicus; assay: Antihypertensive activity in spontaneously hypertensive rats (SHR) measured by percentage fall in arterial pressure (AP) at 25 mg/kg administered perorally at 1 h; assay type: functional, Artery; conditions: route oral; how it was run: as §3
[23] = test system: Rattus norvegicus; assay: Antihypertensive activity in spontaneously hypertensive rats (SHR) measured by percentage fall in cardiac rhythm (CR) at 25 mg/kg administered intraperitoneally at 5 h; assay type: functional, Heart; conditions: route intraperitoneal; how it was run: as §5
[24] = test system: Rattus norvegicus; assay: Percent fall in systolic blood pressure, directly measured on carotid (iv on the jugular vein) of spontaneously hypertensive rats at 1 mg/kg after 30 minutes; assay type: functional, Artery; how it was run: as §2
[25] = test system: Rattus norvegicus; assay: Percent fall in systolic blood pressure, directly measured on carotid (iv on the jugular vein) of spontaneously hypertensive rats at 1 mg/kg after 75 minutes; assay type: functional, Artery; how it was run: as §2
[26] = test system: Rattus norvegicus; assay: Antihypertensive activity in spontaneously hypertensive rats (SHR) measured by percentage fall in cardiac rhythm (CR) at 1 mg/kg administered intraperitoneally at 1 h; assay type: functional, Heart; conditions: route intraperitoneal; how it was run: as §1
[27] = test system: Rattus norvegicus; assay: Percent fall in systolic blood pressure, directly measured on carotid (iv on the jugular vein) of spontaneously hypertensive rats at 1 mg/kg after 10 minutes; assay type: functional, Artery; how it was run: as §2
[28] = test system: Rattus norvegicus; assay: Antihypertensive activity in spontaneously hypertensive rats (SHR) measured by percentage fall in cardiac rhythm (CR) at 25 mg/kg administered perorally at 1 h; assay type: functional, Heart; conditions: route oral; how it was run: as §5
[29] = test system: Rattus norvegicus; assay: Antihypertensive activity in spontaneously hypertensive rats (SHR) measured by percentage fall in cardiac rhythm (CR) at 25 mg/kg administered intraperitoneally at 24 h; assay type: functional, Heart; conditions: route intraperitoneal; how it was run: as §1
[30] = test system: Rattus norvegicus; assay: Antihypertensive activity in spontaneously hypertensive rats (SHR) measured by percentage fall in arterial pressure (AP) at 5 mg/kg administered intraperitoneally at 5 h; assay type: functional, Artery; conditions: route intraperitoneal; how it was run: as §1
[31] = test system: Rattus norvegicus; assay: Antihypertensive activity in spontaneously hypertensive rats (SHR) measured by percentage fall in cardiac rhythm (CR) at 1 mg/kg administered intraperitoneally at 3 h; assay type: functional, Heart; conditions: route intraperitoneal; how it was run: as §1
[32] = test system: Rattus norvegicus; assay: Antihypertensive activity in spontaneously hypertensive rats (SHR) measured by percentage fall in arterial pressure (AP) at 25 mg/kg administered intraperitoneally at 1 h; assay type: functional, Artery; conditions: route intraperitoneal; how it was run: as §1
[33] = test system: Rattus norvegicus; assay: Percent fall in systolic blood pressure, directly measured on carotid (iv on the jugular vein) of spontaneously hypertensive rats at 1 mg/kg after 45 minutes; assay type: functional, Artery; how it was run: as §2
[34] = test system: Rattus norvegicus; assay: Antihypertensive activity in spontaneously hypertensive rats (SHR) measured by percentage fall in cardiac rhythm (CR) at 5 mg/kg administered perorally at 1 h; assay type: functional, Heart; conditions: route oral; how it was run: as §5

CCOc1ccc2[nH]c3c(NN)nncc3c2c1.Cl
Decrease in AP [1]: 37% | Decrease in AP [2]: 59% | Decrease in blood pressure [3]: 41% | Decrease in AP [4]: 10% | Decrease in AP [5]: 15% | Decrease in blood pressure [6]: 25% | Decrease in AP [7]: 34% | Decrease in CR [8]: -10% | Decrease in AP [9]: 51% | Decrease in AP [10]: 10% | Decrease in blood pressure [11]: 16% | Decrease in blood pressure [12]: 20% | Decrease in AP [13]: 57% | inhibition at 10 µM [14]: 100% | Decrease in CR [15]: 10% | Decrease in AP [16]: 12% | inhibition at 10 µM [17]: 100% | Decrease in CR [18]: -7% | Decrease in AP [19]: 5% | Decrease in AP [20]: 29% | Decrease in CR [21]: -17% | Decrease in AP [22]: 16% | Decrease in CR [23]: -20% | Decrease in blood pressure [24]: 32% | Decrease in blood pressure [25]: 32% | Decrease in CR [26]: 6% | Decrease in blood pressure [27]: 18% | Decrease in CR [28]: 11% | Decrease in CR [29]: -11% | Decrease in AP [30]: 32% | Decrease in CR [31]: -5% | Decrease in AP [32]: 57% | Decrease in blood pressure [33]: 36% | Decrease in CR [34]: -11%
